Experimental data published in ChEMBL document CHEMBL4041548, “Ester Prodrugs of IHVR-19029 with Enhanced Oral Exposure and Prevention of Gastrointestinal Glucosidase Interaction” (ACS Med Chem Lett, 2017).
Calls of active or inactive are those of the source. The rule behind the calls is not given here.

Legend:
[1] = Inhibition of endoplasmic reticulum alpha-glucosidase in HEK293 cells infected with DENV assessed as reduction in viral infection; format: cell-based; details: Homo sapiens
[2] = organism: Bos taurus; assay: Inhibition of endoplasmic reticulum alpha-glucosidase in MDBK cells infected with Bovine Viral Diarrhea virus assessed as reduction in BVDV envelope glycoprotein E2 level at 3 to 100 uM by immunoblot analysis; format: cell-based
Outline: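 MDBK cells infected with BVDV, then treated with various concentrations of the compounds. Cell lysates were run on SDS-PAGE and immunoblotted for the E2 envelope glycoprotein, looking for a mobility shift and lower intensity, with β-actin as internal control.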

[3] = Metabolic stability in pooled mouse liver microsomes assessed as parent compound remaining at 200 uM measured after 60 mins in presence of NADPH and UDPGA by LC-MS/MS analysis; format: ADME, microsome; details: read-out: Stability
Outline: (§1)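 Prodrugs or parent incubated in pooled human or mouse liver microsomes for up to 60 min, with or without cofactor. Percent remaining and percent conversion to the parent were measured.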

[4] = test system: Mus musculus; assay: AUC(0 to infinity) in BALB/c mouse at 100 mg/kg, po administered as single dose by LC-MS/MS analysis; format: ADME, organism-based; design: dose 100 mg/kg, time infinity, route oral; details: in vivo
[5] = Tmax in BALB/c mouse at 100 mg/kg, po administered as single dose by LC-MS/MS analysis; format: ADME, organism-based; details: in vivo
Outline: (§2)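 Male BALB/c mice dosed with the prodrugs or the parent orally (25 or 100 mg/kg) or intravenously (5 mg/kg). The parent compound was quantified in plasma and PK parameters were derived from it. The first sampling point was 5 min post-dose, and prodrugs were tracked up to 4 h.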

[6] = Half life in BALB/c mouse at 25 mg/kg, po administered as single dose by LC-MS/MS analysis; format: ADME, organism-based; details: in vivo; outline: as §2
[7] = Half life in BALB/c mouse at 5 mg/kg, iv as bolus administration by LC-MS/MS analysis; format: ADME, organism-based; details: in vivo; outline: as §2
[8] = Metabolic stability in human intestinal S9 fraction assessed as parent compound level at 200 uM measured after 1 hr in presence or absence of NADPH by LC-MS/MS analysis; format: ADME, Intestine; details: read-out: Stability
Outline: (§3)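 Compounds incubated with intestinal S9 fraction for 1 h. Percent prodrug remaining and percent conversion to the parent were measured.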

[9] = test system: Mus musculus; assay: AUC(0 to infinity) in BALB/c mouse at 25 mg/kg, po administered as single dose by LC-MS/MS analysis; format: ADME, organism-based; design: dose 25 mg/kg, time infinity, route oral; details: in vivo
[10] = Volume of distribution at steady state in BALB/c mouse at 5 mg/kg, iv as bolus administration by LC-MS/MS analysis; format: ADME, organism-based; details: in vivo, read-out: Vdss; outline: as §2
[11] = Cmax in BALB/c mouse at 5 mg/kg, iv as bolus administration by LC-MS/MS analysis; format: ADME, organism-based; design: dose 5 mg/kg, route intravenous; details: in vivo; outline: as §2
[12] = Inhibition of endoplasmic reticulum alpha-glucosidase in human Huh7.5 cells infected with DENV assessed as reduction in viral growth by measuring DENV RNA level by qRT-PCR method; format: cell-based
Outline: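 Huh7.5 cells infected with dengue virus and treated with a concentration series of the compounds (n = 4). DENV RNA was quantified by qRT-PCR and the EC50 was calculated.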

[13] = Inhibition of pig liver endoplasmic reticulum alpha glucosidase-1 using 4-methylumbelliferyl-alpha-D-glucoside as substrate measured after 90 mins by fluorescence analysis; design: species or system Sus scrofa
[14] = Inhibition of pig liver endoplasmic reticulum alpha glucosidase-2 using 4-methylumbelliferyl-alpha-D-glucoside as substrate measured after 60 mins by fluorescence analysis; design: species or system Sus scrofa
[15] = test system: Liver; assay: Half life in pooled mouse liver microsomes at 200 uM by LC-MS/MS analysis; format: ADME, microsome; details: microsomes, 200 µM; outline: as §1
[16] = Tmax in BALB/c mouse at 25 mg/kg, po administered as single dose by LC-MS/MS analysis; format: ADME, organism-based; details: in vivo; outline: as §2
[17] = test system: Liver; assay: Metabolic stability in pooled human liver microsomes assessed as parent compound remaining at 200 uM measured after 60 mins by LC-MS/MS analysis; format: ADME, microsome; details: microsomes, 1 h, 200 µM; outline: as §1
[18] = Half life in BALB/c mouse at 100 mg/kg, po administered as single dose by LC-MS/MS analysis; format: ADME, organism-based; details: in vivo; outline: as §2
[19] = Clearance in BALB/c mouse at 5 mg/kg, iv as bolus administration by LC-MS/MS analysis; format: ADME, organism-based; details: in vivo; outline: as §2
[20] = test system: Liver; assay: Metabolic stability in pooled mouse liver microsomes assessed as parent compound remaining at 200 uM measured after 60 mins by LC-MS/MS analysis; format: ADME, microsome; details: microsomes, 1 h, 200 µM; outline: as §1
[21] = Stability in simulated gastric fluid assessed as parent compound remaining at 5 uM measured after 4 hrs by LC-MS/MS analysis
Outline: (§4)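 Chemical stability assessed by incubation in simulated gastric fluid and simulated intestinal fluid; percent of compound remaining was measured.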

[22] = test system: Liver; assay: Half life in pooled human liver microsomes at 200 uM by LC-MS/MS analysis; format: ADME, microsome; details: microsomes, 200 µM; outline: as §1
[23] = Metabolic stability in mouse plasma assessed as parent compound remaining at 5 uM measured after 2 hrs by LC-MS/MS analysis; format: ADME, cell-free; details: read-out: Stability
Outline: (§5)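 Compounds incubated in human or mouse plasma for 2 h. Percent remaining and percent conversion to the parent were determined.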

[24] = Metabolic stability in pooled human liver microsomes assessed as parent compound remaining at 200 uM measured after 60 mins in presence of NADPH and UDPGA by LC-MS/MS analysis; format: ADME, microsome; details: read-out: Stability; outline: as §1
[25] = Metabolic stability in human plasma assessed as parent compound remaining at 5 uM measured after 2 hrs by LC-MS/MS analysis; format: ADME, cell-free; details: read-out: Stability; outline: as §5
[26] = Cmax in BALB/c mouse at 100 mg/kg, po administered as single dose by LC-MS/MS analysis; format: ADME, organism-based; design: dose 100 mg/kg, route oral; details: in vivo; outline: as §2
[27] = Metabolic stability in mouse intestinal S9 fraction assessed as parent compound level at 200 uM measured after 1 hr in presence or absence of NADPH by LC-MS/MS analysis; format: ADME, Intestine; details: read-out: Stability; outline: as §3
[28] = test system: Mus musculus; assay: AUC(0 to infinity) in BALB/c mouse at 5 mg/kg, iv as bolus administration by LC-MS/MS analysis; format: ADME, organism-based; design: dose 5 mg/kg, time infinity, route intravenous; details: in vivo
[29] = Cmax in BALB/c mouse at 25 mg/kg, po administered as single dose by LC-MS/MS analysis; format: ADME, organism-based; design: dose 25 mg/kg, route oral; details: in vivo; outline: as §2
[30] = Stability in simulated intestinal fluid assessed as parent compound remaining at 5 uM measured after 4 hrs by LC-MS/MS analysis; outline: as §4

CCC(O)(CC)CCCCCCN1C[C@H](O)[C@@H](O)[C@H](O)[C@H]1CO
EC50 [1]: 2.2 µM

OC[C@H]1NC[C@H](O)[C@@H](O)[C@@H]1O [DUVOGLUSTAT]
EC50 [1]: 364 µM

OC[C@@H]1[C@@H](O)[C@H](O)[C@@H](O)CN1CCCCCCOc1cc(F)ccc1F
EC50 [1]: 0.5 µM

CC(C)(C)NC(=O)N(CCCCCCN1C[C@H](O)[C@@H](O)[C@H](O)[C@H]1CO)C1CCCCC1
inhibition [2]: Active
remaining at 1 h, 200 µM [3]: 63%
AUC [4]: 996 ng·mL·h
Tmax [5]: 0.5 h
half-life [6]: 5.19 h
EC50 [1]: 1.2 µM
half-life [7]: 0.98 h
remaining at 1 h, 200 µM [8]: 76 to 95%
AUC [9]: 150 ng·mL·h
Vd [10]: 2.13 L/kg
Cmax [11]: 2840 ng/mL
EC50 [12]: 4.1 µM
IC50 [13]: 0.81 µM
IC50 [14]: 27.8 µM
t1/2 [15]: 1.57 h
Tmax [16]: 0.25 h
Stability [17]: 99%
half-life [18]: 5.46 h
clearance [19]: 70 mL/min/kg
Stability [20]: 96%
Stability [21]: 109%
t1/2 [22]: 1.73 h
remaining at 2 h, 5 µM [23]: 93%
remaining at 1 h, 200 µM [24]: 68%
remaining at 2 h, 5 µM [25]: 109%
Cmax [26]: 915 ng/mL
remaining at 1 h, 200 µM [27]: 76 to 95%
AUC [28]: 1191 ng·mL·h
Cmax [29]: 184 ng/mL
Stability [30]: 114%

CCCCCCCCCN1C[C@H](O)[C@@H](O)[C@H](O)[C@H]1CO
EC50 [1]: 7.1 µM

CCCCN1C[C@H](O)[C@@H](O)[C@H](O)[C@H]1CO [MIGLUSTAT]
EC50 [1]: 56.4 µM
